Laboratory results from ChEMBL document CHEMBL5126672, “Discovery of κ Opioid Receptor (KOR)-Selective d-Tetrapeptides with Improved In Vivo Antinociceptive Effect after Peripheral Administration” (ACS Med Chem Lett, 2022).
Activity calls are given as the source filed them. The rule behind the calls is not given here. Square brackets hold non-standard residues; d marks the D form. Peptide text beside a SMILES is read from it. dNle = CCCC[C@@H](N)C(=O)O

Assays:
[1] = biological target: T1, Kappa-type opioid receptor (Cavia porcellus, UniProt P41144); assay: Displacement of [3H]-HS665 from KOR in guinea pig brain membranes; format: cell membranes, Membrane
[2] = Half life in C57/BL6 mouse plasma at 13.9 mg/kg, iv administered via bolus by LC-MS/MS analysis; format: ADME, organism-based
Procedure, shortened: (§1)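 Single intravenous bolus given to mice. Plasma concentrations were measured, and noncompartmental analysis gave Cmax, Tmax, t1/2 and AUC extrapolated to infinity. The calibration range was 10–1000 nM, with correlation coefficient >0.99 and the curve fit with 1/x2 weighting.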

[3] = biological target: T1, Kappa-type opioid receptor; assay: (§2) Agonist activity at KOR in guinea pig brain membranes assessed as stimulation of [35S]GTPgammaS binding measured after 1 hr by liquid scintillation counting analysis; format: functional, cell membranes, Membrane
[4] = Cmax in C57/BL6 mouse plasma at 13.9 mg/kg, iv administered via bolus by LC-MS/MS analysis; format: ADME, organism-based; set-up: dose 13.9 mg/kg, route iv; procedure, shortened: as §1
Mus musculus [5] = assay: Antinociceptive activity in CD-1 mouse assessed as maximum possible effect at 20 umol/kg, iv measured after 15 to 120 mins by tail-flick test; format: functional, organism-based; settings: dose 20.0 µmol/kg, time 15-120 min
Procedure, shortened: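 Intravenous dosing at 20 μmol/kg in mice, followed by tail flick testing with antinociception expressed as maximum possible effect. Vehicle-treated animals served as controls. N = 8.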

Mus musculus [6] = assay: Antinociceptive activity in formalin-induced CD-1 mouse model of nociception assessed as reduction in total time spent in paw licking during early phase at 100 nmol, sc pretreated for 15 mins followed by formalin challenge measured up to 10 mins by formalin test; format: functional, organism-based; settings: time 25.0 min
Procedure, shortened: (§3)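 Subcutaneous injection into the mouse paw at 100 nmol/mouse, given 15 min before formalin challenge. Nociceptive behaviour was scored in the early and late phases against vehicle and U50,488H groups. Analysis used one-way ANOVA with Tukey's multiple comparisons test.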

[7] = Tmax in C57/BL6 mouse plasma at 13.9 mg/kg, iv administered via bolus by LC-MS/MS analysis; format: ADME, organism-based; procedure, shortened: as §1
Mus musculus [8] = assay: Antinociceptive activity in formalin-induced CD-1 mouse model of nociception assessed as reduction in total time spent in paw licking during late phase at 100 nmol, sc pretreated for 15 mins followed by formalin challenge measured after 10 to 40 mins by formalin test; format: functional, organism-based; settings: time 15-55 min; procedure, shortened: as §3
[9] = Drug uptake in C57/BL6 mouse brain at 13.9 mg/kg, iv administered via bolus by LC-MS/MS analysis; format: ADME, organism-based; settings: in vivo, BLD = below limit of detection
Procedure, shortened: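 Single intravenous bolus given to mice. Brain homogenates were analysed for drug exposure against a calibration curve spanning 10–1000 nM, fit with 1/x2 weighting.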

[10] = AUC (infinity) in C57/BL6 mouse plasma at 13.9 mg/kg, iv administered via bolus by LC-MS/MS analysis; format: ADME, organism-based; set-up: time infinity, dose 13.9 mg/kg, route iv; procedure, shortened: as §1
Mus musculus [11] = assay: Antinociceptive activity in CD-1 mouse assessed as maximum possible effect at 10 nmol, icv measured after 15 to 120 mins by tail-flick test; format: functional, organism-based; settings: time 15-120 min
Procedure, shortened: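 Tail flick test in mice after intracerebroventricular injection of 10 nmol/mouse, with vehicle-treated and U50,488H control groups. Antinociception was expressed as maximum possible effect. N = 7 per group.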

[12] = biological target: Kappa-type opioid receptor (Cavia porcellus) (UniProt P41144); assay: as §2; format: functional, cell membranes; settings: Membrane, filed as agonist, DDE = dose-dependent effect
Kappa-type opioid receptor (Cavia porcellus), sequence (P41144 whole entry): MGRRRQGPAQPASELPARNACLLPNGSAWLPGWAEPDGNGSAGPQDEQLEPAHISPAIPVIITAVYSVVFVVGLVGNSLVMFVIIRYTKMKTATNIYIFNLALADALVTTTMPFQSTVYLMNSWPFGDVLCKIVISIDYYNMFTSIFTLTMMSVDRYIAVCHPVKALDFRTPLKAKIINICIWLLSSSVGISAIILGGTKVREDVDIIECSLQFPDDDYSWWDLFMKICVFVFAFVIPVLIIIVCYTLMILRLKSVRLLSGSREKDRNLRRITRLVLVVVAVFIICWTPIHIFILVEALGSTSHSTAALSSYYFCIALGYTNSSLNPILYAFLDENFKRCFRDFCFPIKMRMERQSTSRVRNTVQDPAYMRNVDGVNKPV

T1 sequence (P41144 whole entry): as above

Row | Compound | Ki [1] [nM] | half-life [2] [min] | EC50 [3] [nM] | Cmax [4] [nM] | Activity (Mus musculus [5]) | Activity (Mus musculus [6]) | Tmax [7] [min] | Activity (Mus musculus [8]) | Drug uptake [9] | AUC(0-inf) [10] [µM·h] | Activity (Mus musculus [11]) | Activity [12]
1 | Oc1cccc(CCN(CCc2ccccc2)CC2CCC2)c1 | 1.91 | – | – | – | – | – | – | – | – | – | – | –
2 | CCCC[C@@H](NC(=O)[C@@H](Cc1ccc(F)cc1)NC(=O)[C@H](N)Cc1ccccc1)C(=O)N[C@H](CCCNC(=N)N)C(N)=O | 0.92 | 20.6 | 955 | 109 | Active | Active | 15 | Active | Bld | 0.0842 | Active | –
3 | CCCC[C@@H](NC(=O)[C@@H](Cc1ccccc1)NC(=O)[C@H](N)Cc1ccccc1F)C(=O)N[C@H](CCCNC(=N)N)C(N)=O | 4.35 | – | 1350 | – | – | Active | – | Active | – | – | Active | –
4 | CCCC[C@@H](NC(=O)[C@@H](Cc1ccccc1)NC(=O)[C@H](N)Cc1ccccc1)C(=O)N[C@H](CCCNC(=N)N)C(N)=O (H-[dF][dF][dNle][dR]-NH2) | 2.33 | 12.7 | 26.3 | 93 | – | – | 5 | – | Bld | 0.0364 | Active | –
5 | CCCC[C@@H](NC(=O)[C@@H](Cc1ccccc1)NC(=O)[C@H](N)Cc1ccc(O)cc1)C(=O)N[C@H](CCCNC(=N)N)C(N)=O | 1.11 | – | 9550 | – | – | – | – | – | – | – | – | Dde
6 | CCCC[C@@H](NC(=O)[C@@H](Cc1cccc(F)c1)NC(=O)[C@H](N)Cc1ccccc1)C(=O)N[C@H](CCCNC(=N)N)C(N)=O | 3 | – | 1860 | – | – | Active | – | Active | – | – | Active | Dde
7 | CCCC[C@@H](NC(=O)[C@@H](Cc1ccccc1)NC(=O)[C@H](N)Cc1cccc(F)c1)C(=O)N[C@H](CCCNC(=N)N)C(N)=O | 1.28 | – | 22.4 | – | Active | Active | – | Active | – | – | Active | Dde
8 | CCCC[C@@H](NC(=O)[C@H]1Cc2ccccc2CN1C(=O)[C@H](N)Cc1ccccc1)C(=O)N[C@H](CCCNC(=N)N)C(N)=O | 3.63 | – | 7.94 | – | – | – | – | – | – | – | – | –
9 | CCCC[C@@H](NC(=O)[C@@H](Cc1ccccc1)NC(=O)[C@H](N)Cc1c[nH]c2ccccc12)C(=O)N[C@H](CCCNC(=N)N)C(N)=O | 3.07 | – | 5.13 | – | – | – | – | – | – | – | – | Dde
